Common to all, as to type: cell-based
The nature of series [1]: Cytotoxicity against human TZM-bl cells assessed as reduction in cell viability incubated for 48 hrs by CellTiter 96 aqueous nonradioactive cell proliferation assay. In short, it runs like this: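 TZM-bl cells with serially diluted compounds, no virus, otherwise as in infection assay (48 h culture); viability read by CellTiter 96 non-radioactive cell proliferation assay.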

Series [2] in a line: Binding affinity to two PBDs of N36 trimer of gp41 in HIV1 NL4-3 infected in human TZM-bl cells assessed as inhibition of viral fusion incubated for 48 hrs by Steady-Glo luciferase assay. The following applies: Human immunodeficiency virus 1, NL4-3, TZM-bl.
Series [3] deals with TZM-bl. Description: Binding affinity to two PBDs of N36 trimer of gp41 in HIV1 NL4-3 infected in human TZM-bl cells assessed as inhibition of viral fusion at 50 uM incubated for 48 hrs by Steady-Glo luciferase assay. To be noted: Human immunodeficiency virus 1.

SMILES strings stand for the structures. Some results are limits rather than exact numbers.

The term CC50 denotes the concentration that lowers cell viability or growth by half. The term IC50 denotes the concentration at which inhibition is half-maximal. Consider `N[C@@H](CC(=O)O)C(=O)Nc1ccc(C(=O)N[C@@H](Cc2c[nH]c3ccccc23)C(=O)O)cc1OCCc1c[nH]c2ccccc12`, for which, in series [1], the CC50 at 48 h was more than 50 µM. Further, the IC50 in series [2] turned out to be 1.6 µM.

`CC(C)C[C@H](NC(=O)c1ccc(NC(=O)[C@H](Cc2c[nH]c3ccccc23)NC(=O)CCC(=O)NCCOCCOCCOCCOCCOCCOCCOCCOCCOCCNC(=O)CCC(=O)N[C@@H](Cc2c[nH]c3ccccc23)C(=O)Nc2ccc(C(=O)N[C@@H](CC(C)C)C(=O)O)cc2OCCc2c[nH]c3ccccc23)c(OCCc2c[nH]c3ccccc23)c1)C(=O)O`: the CC50 at 48 h in series [1] is more than 50 µM. Also, the IC50 in series [2] stood at 1.7 µM.

With `Cc1cn([C@H]2C[C@H](N=[N+]=[N-])[C@@H](CO)O2)c(=O)[nH]c1=O` [ZIDOVUDINE], the CC50 at 48 h in series [1] is more than 100 µM. In addition, in series [2], the IC50 was determined as 0.118 µM.

`CC(C)C[C@H](NC(=O)c1ccc(NC(=O)[C@H](Cc2c[nH]c3ccccc23)NC(=O)CCC(=O)NCCOCCOCCOCCOCCOCCOCCOCCOCCOCCOCCOCCNC(=O)CCC(=O)N[C@@H](Cc2c[nH]c3ccccc23)C(=O)Nc2ccc(C(=O)N[C@@H](CC(C)C)C(=O)O)cc2OCCc2c[nH]c3ccccc23)c(OCCc2c[nH]c3ccccc23)c1)C(=O)O`: the CC50 at 48 h in series [1] was more than 50 µM. Also, the IC50 in series [2] came out at 15 µM.

Consider `O=C(O)C[C@H](NC(=O)CCC(=O)NCCOCCOCCOCCOCCOCCOCCOCCOCCOCCNC(=O)CCC(=O)N[C@@H](CC(=O)O)C(=O)Nc1ccc(C(=O)N[C@@H](Cc2c[nH]c3ccccc23)C(=O)O)cc1OCCc1c[nH]c2ccccc12)C(=O)Nc1ccc(C(=O)N[C@@H](Cc2c[nH]c3ccccc23)C(=O)O)cc1OCCc1c[nH]c2ccccc12`, for which, in series [1], the cytotoxic concentration (CC50) at 48 h was more than 50 µM. Moreover, the IC50 in series [2] amounted to 36.3 µM.

For the compound `CC(C)C[C@H](NC(=O)c1ccc(NC(=O)[C@H](Cc2c[nH]c3ccccc23)NC(=O)CCC(=O)NCCOCCOCCOCCOCCOCCOCCOCCNC(=O)CCC(=O)N[C@@H](Cc2c[nH]c3ccccc23)C(=O)Nc2ccc(C(=O)N[C@@H](CC(C)C)C(=O)O)cc2OCCc2c[nH]c3ccccc23)c(OCCc2c[nH]c3ccccc23)c1)C(=O)O`, the CC50 at 48 h in series [1] is more than 50 µM. Moreover, the IC50 in series [2] was found to be 17 µM.

As a reminder, the inhibition is the percentage by which the read-out fell short of the control. Turning to `CC(C)C[C@H](NC(=O)c1ccc(NC(=O)[C@H](Cc2c[nH]c3ccccc23)NC(=O)CCC(=O)NCCOCCOCCOCCOCCOCCOCCOCCOCCOCCNC(=O)CCC(=O)O)c(OCCc2c[nH]c3ccccc23)c1)C(=O)O`, the CC50 at 48 h in series [1] was more than 50 µM. Moreover, in series [3], the inhibition turned out to be 7%.

Consider `COc1ccc(C[C@H](N)C(=O)Nc2ccc(C(=O)N[C@@H](Cc3c[nH]c4ccccc34)C(=O)O)cc2OCCc2c[nH]c3ccccc23)cc1`, for which, in series [1], the CC50 at 48 h was more than 50 µM. Further, in series [3], the inhibition was determined as 0%.

Turning to `COc1ccc(C[C@H](NC(=O)CCC(=O)NCCOCCOCCOCCOCCOCCOCCOCCOCCOCCNC(=O)CCC(=O)N[C@@H](Cc2ccc(OC)cc2)C(=O)Nc2ccc(C(=O)N[C@@H](Cc3c[nH]c4ccccc34)C(=O)O)cc2OCCc2c[nH]c3ccccc23)C(=O)Nc2ccc(C(=O)N[C@@H](Cc3c[nH]c4ccccc34)C(=O)O)cc2OCCc2c[nH]c3ccccc23)cc1`, in series [1], the cytotoxic concentration (CC50) at 48 h was more than 50 µM. Moreover, the IC50 in series [2] turned out to be 10.2 µM.

Regarding `CC(C)C[C@H](NC(=O)c1ccc(NC(=O)[C@H](Cc2c[nH]c3ccccc23)NC(=O)CCC(=O)NCCOCCOCCOCCOCCOCCNC(=O)CCC(=O)N[C@@H](Cc2c[nH]c3ccccc23)C(=O)Nc2ccc(C(=O)N[C@@H](CC(C)C)C(=O)O)cc2OCCc2c[nH]c3ccccc23)c(OCCc2c[nH]c3ccccc23)c1)C(=O)O`, the CC50 at 48 h in series [1] was more than 50 µM. Besides, the IC50 in series [2] was determined as 17.3 µM.

Consider `CC(C)C[C@H](NC(=O)c1ccc(NC(=O)[C@@H](N)Cc2c[nH]c3ccccc23)c(OCCc2c[nH]c3ccccc23)c1)C(=O)O`, for which the CC50 at 48 h in series [1] is more than 50 µM. For the same compound, the inhibition in series [3] is 1%.

Take `CC(C)C[C@H](NC(=O)c1ccc(NC(=O)[C@H](Cc2c[nH]c3ccccc23)NC(=O)CCC(=O)NCCOCCOCCOCCNC(=O)CCC(=O)N[C@@H](Cc2c[nH]c3ccccc23)C(=O)Nc2ccc(C(=O)N[C@@H](CC(C)C)C(=O)O)cc2OCCc2c[nH]c3ccccc23)c(OCCc2c[nH]c3ccccc23)c1)C(=O)O`: the CC50 at 48 h in series [1] is more than 50 µM. In series [2], the IC50 was determined as 22.8 µM.

As to `CC(C)C[C@H](NC(=O)c1ccc(NC(=O)[C@H](Cc2c[nH]c3ccccc23)NC(=O)CCC(=O)NCCOCCNC(=O)CCC(=O)N[C@@H](Cc2c[nH]c3ccccc23)C(=O)Nc2ccc(C(=O)N[C@@H](CC(C)C)C(=O)O)cc2OCCc2c[nH]c3ccccc23)c(OCCc2c[nH]c3ccccc23)c1)C(=O)O`, in series [1], the CC50 at 48 h was more than 50 µM. Besides, the IC50 in series [2] came out at 23.8 µM.

Values taken from ChEMBL document CHEMBL4699628, “Bivalent HIV-1 fusion inhibitors based on peptidomimetics” (Bioorg Med Chem, 2020).
